In ChEMBL document CHEMBL5303300, “EUbOPEN Chemogenomics Library - Multiplex” (2023):
Values joined by “and” are separate entries in the source; they are usually repeats but may differ in a detail not shown here. Equal entries are not always repeated.

Test system: Fibroblast
Experiment: Multiplex assay against human fibroblast
Type: toxicity, cell-based
Conditions: number of replicates 2
Summary of the method: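 Hoechst33342, BioTracker Green Microtubule Cytoskeleton Dye, MitoTracker Red and Annexin V Alexa Fluor 680 were added to live cells at seeding, and imaging on a CQ1 microscope at 37°C and 5% CO2 followed compound addition. Gating by CellPathfinder machine learning separated cells into Hoechst high-intensity objects or normal cells, then normal cells into healthy, pyknosed or fragmented nuclei, then pyknosed cells into mitotic or apoptotic. Per cents of healthy-nucleus cells are reported for the tubulin, mitochondrial-mass and membrane-permeability phenotypes.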

[1] = 12 h, 1 µM, compound concentration 1 uM
[2] = 12 h, 10 µM, compound concentration 10 uM
[3] = 24 h, 1 µM, compound concentration 1 uM
[4] = 24 h, 10 µM, compound concentration 10 uM
[5] = 48 h, 1 µM, compound concentration 1 uM
[6] = 48 h, 10 µM, compound concentration 10 uM

COc1ncc(-c2cc(-c3ncc(CN4C[C@@H](C)O[C@@H](C)C4)o3)c3cn[nH]c3c2)cc1NS(C)(=O)=O
Population Apoptotic (%) [1]: 48%
Population Fragmented Nuclei (%) [1]: 7% and 8%
Population Healthy Nuclei (%) [1]: 77% and 70%
Population Hoechst High Intensity Objects (%) [1]: 0%
Population Membrane Permeable-Phenotype (%) [1]: 5% and 10%
Population Mitochondria Different-Phenotype (%) [1]: 0%
Population Mitotic Cells (%) [1]: 51%
Population Normal (%) [1]: 100%
Population Pyknosed Nuclei (%) [1]: 14% and 21%
Population Tubulin-Different-Phenotype (%) [1]: 13% and 11%
Total Cell Count [1]: 228 and 199
Population Apoptotic (%) [2]: 30% and 51%
Population Fragmented Nuclei (%) [2]: 4% and 11%
Population Healthy Nuclei (%) [2]: 59% and 66%
Population Hoechst High Intensity Objects (%) [2]: 0%
Population Membrane Permeable-Phenotype (%) [2]: 10% and 9%
Population Mitochondria Different-Phenotype (%) [2]: 3% and 5%
Population Mitotic Cells (%) [2]: 69% and 48%
Population Normal (%) [2]: 100%
Population Pyknosed Nuclei (%) [2]: 35% and 22%
Population Tubulin-Different-Phenotype (%) [2]: 40% and 37%
Total Cell Count [2]: 129 and 148
Population Apoptotic (%) [3]: 51% and 60%
Population Fragmented Nuclei (%) [3]: 6% and 9%
Population Healthy Nuclei (%) [3]: 79% and 67%
Population Hoechst High Intensity Objects (%) [3]: 0%
Population Membrane Permeable-Phenotype (%) [3]: 5% and 11%
Population Mitochondria Different-Phenotype (%) [3]: 0%
Population Mitotic Cells (%) [3]: 48% and 39%
Population Normal (%) [3]: 100% and 99%
Population Pyknosed Nuclei (%) [3]: 13% and 23%
Population Tubulin-Different-Phenotype (%) [3]: 9% and 13%
Total Cell Count [3]: 224 and 204
Population Apoptotic (%) [4]: 55% and 66%
Population Fragmented Nuclei (%) [4]: 6% and 11%
Population Healthy Nuclei (%) [4]: 62% and 71%
Population Hoechst High Intensity Objects (%) [4]: 0%
Population Membrane Permeable-Phenotype (%) [4]: 0% and 6%
Population Mitochondria Different-Phenotype (%) [4]: 3% and 4%
Population Mitotic Cells (%) [4]: 45% and 33%
Population Normal (%) [4]: 100%
Population Pyknosed Nuclei (%) [4]: 31% and 17%
Population Tubulin-Different-Phenotype (%) [4]: 30% and 25%
Total Cell Count [4]: 128 and 157
Population Apoptotic (%) [5]: 69% and 60%
Population Fragmented Nuclei (%) [5]: 12% and 10%
Population Healthy Nuclei (%) [5]: 77% and 74%
Population Hoechst High Intensity Objects (%) [5]: 0%
Population Membrane Permeable-Phenotype (%) [5]: 2% and 7%
Population Mitochondria Different-Phenotype (%) [5]: 0%
Population Mitotic Cells (%) [5]: 30% and 40%
Population Normal (%) [5]: 100% and 99%
Population Pyknosed Nuclei (%) [5]: 9% and 14%
Population Tubulin-Different-Phenotype (%) [5]: 4% and 11%
Total Cell Count [5]: 235 and 206
Population Apoptotic (%) [6]: 70% and 78%
Population Fragmented Nuclei (%) [6]: 5% and 13%
Population Healthy Nuclei (%) [6]: 64% and 67%
Population Hoechst High Intensity Objects (%) [6]: 0%
Population Membrane Permeable-Phenotype (%) [6]: 4% and 5%
Population Mitochondria Different-Phenotype (%) [6]: 4% and 1%
Population Mitotic Cells (%) [6]: 30% and 21%
Population Normal (%) [6]: 100% and 99%
Population Pyknosed Nuclei (%) [6]: 29% and 19%
Population Tubulin-Different-Phenotype (%) [6]: 39% and 28%
Total Cell Count [6]: 134 and 167

C[C@@H](Oc1cc(-n2cnc3ccc(OC4CCN(C)CC4)cc32)sc1C(N)=O)c1ccccc1Cl [GSK-579289A]
Population Apoptotic (%) [1]: 45% and 36%
Population Fragmented Nuclei (%) [1]: 21% and 15%
Population Healthy Nuclei (%) [1]: 62% and 60%
Population Hoechst High Intensity Objects (%) [1]: 0%
Population Membrane Permeable-Phenotype (%) [1]: 7% and 10%
Population Mitochondria Different-Phenotype (%) [1]: 1% and 3%
Population Mitotic Cells (%) [1]: 54% and 63%
Population Normal (%) [1]: 99% and 100%
Population Pyknosed Nuclei (%) [1]: 15% and 24%
Population Tubulin-Different-Phenotype (%) [1]: 40% and 48%
Total Cell Count [1]: 296 and 182
Population Apoptotic (%) [2]: 40% and 46%
Population Fragmented Nuclei (%) [2]: 13% and 23%
Population Healthy Nuclei (%) [2]: 60% and 59%
Population Hoechst High Intensity Objects (%) [2]: 0%
Population Membrane Permeable-Phenotype (%) [2]: 5% and 13%
Population Mitochondria Different-Phenotype (%) [2]: 12% and 13%
Population Mitotic Cells (%) [2]: 59% and 53%
Population Normal (%) [2]: 100%
Population Pyknosed Nuclei (%) [2]: 26% and 17%
Population Tubulin-Different-Phenotype (%) [2]: 84% and 85%
Total Cell Count [2]: 323 and 282
Population Apoptotic (%) [3]: 54% and 58%
Population Fragmented Nuclei (%) [3]: 18% and 23%
Population Healthy Nuclei (%) [3]: 63% and 57%
Population Hoechst High Intensity Objects (%) [3]: 1% and 0%
Population Membrane Permeable-Phenotype (%) [3]: 3% and 2%
Population Mitochondria Different-Phenotype (%) [3]: 3% and 5%
Population Mitotic Cells (%) [3]: 45% and 41%
Population Normal (%) [3]: 98% and 99%
Population Pyknosed Nuclei (%) [3]: 18% and 19%
Population Tubulin-Different-Phenotype (%) [3]: 43% and 40%
Total Cell Count [3]: 282 and 205
Population Apoptotic (%) [4]: 79% and 73%
Population Fragmented Nuclei (%) [4]: 16% and 25%
Population Healthy Nuclei (%) [4]: 46% and 50%
Population Hoechst High Intensity Objects (%) [4]: 0%
Population Membrane Permeable-Phenotype (%) [4]: 2% and 6%
Population Mitochondria Different-Phenotype (%) [4]: 38% and 39%
Population Mitotic Cells (%) [4]: 20% and 26%
Population Normal (%) [4]: 100% and 99%
Population Pyknosed Nuclei (%) [4]: 37% and 23%
Population Tubulin-Different-Phenotype (%) [4]: 88% and 92%
Total Cell Count [4]: 281 and 274
Population Apoptotic (%) [5]: 65% and 85%
Population Fragmented Nuclei (%) [5]: 21% and 25%
Population Healthy Nuclei (%) [5]: 64% and 61%
Population Hoechst High Intensity Objects (%) [5]: 1% and 0%
Population Membrane Permeable-Phenotype (%) [5]: 4%
Population Mitochondria Different-Phenotype (%) [5]: 2% and 5%
Population Mitotic Cells (%) [5]: 34% and 14%
Population Normal (%) [5]: 98% and 99%
Population Pyknosed Nuclei (%) [5]: 14% and 12%
Population Tubulin-Different-Phenotype (%) [5]: 44% and 38%
Total Cell Count [5]: 307 and 222
Population Apoptotic (%) [6]: 97% and 94%
Population Fragmented Nuclei (%) [6]: 18% and 24%
Population Healthy Nuclei (%) [6]: 22% and 18%
Population Hoechst High Intensity Objects (%) [6]: 1% and 0%
Population Mitochondria Different-Phenotype (%) [6]: 46% and 48%
Population Mitotic Cells (%) [6]: 2% and 5%
Population Normal (%) [6]: 98% and 99%
Population Pyknosed Nuclei (%) [6]: 58% and 57%
Population Tubulin-Different-Phenotype (%) [6]: 77% and 93%
Total Cell Count [6]: 199 and 171
